{"source": "ChEMBL document CHEMBL1649291", "about": "“ADS-J1 inhibits human immunodeficiency virus type 1 entry by interacting with the gp41 pocket region and blocking fusion-active gp41 core formation” (Antimicrob Agents Chemother, 2009)", "key": {"[1]": {"target": "C-X-C chemokine receptor type 4 (Homo sapiens) (UniProt P61073)", "sequence (P61073 whole entry)": "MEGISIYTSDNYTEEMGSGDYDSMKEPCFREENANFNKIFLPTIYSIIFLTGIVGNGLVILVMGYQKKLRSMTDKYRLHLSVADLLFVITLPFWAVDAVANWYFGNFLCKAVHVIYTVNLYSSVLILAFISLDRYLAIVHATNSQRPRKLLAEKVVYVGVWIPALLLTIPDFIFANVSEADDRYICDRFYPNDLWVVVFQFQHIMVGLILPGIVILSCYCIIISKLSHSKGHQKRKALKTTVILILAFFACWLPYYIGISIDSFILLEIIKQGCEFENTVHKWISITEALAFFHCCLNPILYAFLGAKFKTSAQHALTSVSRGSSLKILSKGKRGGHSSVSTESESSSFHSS", "assay": "Inhibition of MAb12G5 binding to CXCR4 in human CEM cells at 25 uM by ELISA", "type": "cell-based", "details": "CCRF-CEM"}, "[2]": {"test_system": "Human immunodeficiency virus 1", "details": "3B, 1 uM"}, "[3]": {"test_system": "Human immunodeficiency virus 1", "assay": "Binding affinity to IQNI7 pocket of HIV1 3B gp41 at 1 uM after 30 mins by SPR assay"}, "[4]": {"test_system": "Human immunodeficiency virus 1", "details": "3B, 1 uM", "remark": "listed apart in the source"}, "[5]": {"test_system": "Human immunodeficiency virus 1", "assay": "Antiviral activity against HIV1 3B infected in human MT2 cells assessed as inhibition of viral p24 antigen production at 5 uM after 8 hrs by ELISA"}, "[6]": {"test_system": "MT2", "assay": "Inhibition of to HIV1 3B gp120 binding to CD4-positive human MT2 cells at 10 ug/ml by ELISA", "type": "cell-based", "details": "Human immunodeficiency virus 1"}, "[7]": {"test_system": "MT2", "assay": "Inhibition of HIV1 3B gp41-mediated cell-cell fusion between viral envelope expressing virus-infected human H9 cells to human MT2 cells at 10 uM treated 30 mins before viral infection by fluorescence assay", "type": "cell-based", "details": "Human immunodeficiency virus 1"}, "[8]": {"test_system": "Human immunodeficiency virus 1", "assay": "Inhibition of preformed HIV1 3B gp41 fusion-active core formation at 40 to 100 uM after 30 mins by sandwich ELISA"}, "[9]": {"test_system": "MT2", "assay": "Inhibition of HIV1 3B gp41-mediated cell-cell fusion between viral envelope expressing virus-infected human H9 cells to human MT2 cells at 10 uM measured after drug washout by fluorescence assay", "type": "cell-based", "details": "Human immunodeficiency virus 1", "method_in_brief": "(§1)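 Dye-transfer fusion: calcein-AM-labeled H9/HIV-1 IIIB cells cocultured with MT-2 cells (1:5) at 37°C for 2 h; compound at 10 µM either present throughout, or preincubated with H9/HIV-1 IIIB or with MT-2 cells 37°C 30 min then removed by two washes before adding partner cells. Fused and unfused labeled cells counted by fluorescence microscopy; triplicates, mean ± SD.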"}, "[10]": {"test_system": "Human immunodeficiency virus 1", "assay": "Inhibition of HIV1 3B gp41 fusion-active core formation after 30 mins by N-PAGE", "method_in_brief": "(§2)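 Native PAGE: N36 incubated with compound or PBS (or, for the preformed case, N36 with C34) at 37°C 30 min before adding the third component; final peptides 40 µM, compounds 100 µM; further 30 min 37°C. Mixed 1:1 with native sample buffer, run on 18% Tris-glycine gels at 125 V, room temperature, 2 h; Coomassie staining.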"}, "[11]": {"test_system": "Human immunodeficiency virus 1", "assay": "Inhibition of preformed HIV1 3B gp41 fusion-active core formation at 40 to 100 uM after 30 mins by N-PAGE", "method_in_brief": "as §2"}, "[12]": {"test_system": "Human immunodeficiency virus 1", "assay": "(§3) Inhibition of HIV1 3B gp41 fusion-active core formation after 30 mins by sandwich ELISA", "method_in_brief": "(§4)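 After 30 min at 37°C, mixtures added to wells coated with anti-6-HB rabbit IgG (10 µg/ml); detected with MAb NC-1, biotin anti-mouse IgG, SA-HRP, TMB at A450. Triplicates; percent inhibition calculated.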"}, "[13]": {"assay": "as §3", "parameters": "species or system Human immunodeficiency virus 1", "method_in_brief": "as §4"}, "[14]": {"test_system": "Human immunodeficiency virus 1", "assay": "Binding affinity to HIV1 3B gp41 assessed as alteration of structural configuration of N36-C34 complex at 10 to 40 uM after 30 mins by spectroscopy", "method_in_brief": "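CD spectroscopy in PBS pH 7.2: N36 preincubated with compound or PBS 37°C 30 min, then C34 added and incubated a further 30 min at 37°C; final peptides 10 µM each, compound 40 µM. Spectra at room temperature, 0.1-cm path, blank-subtracted; α-helix content from mean residue ellipticity at 222 nm relative to −33,000 deg cm2 dmol−1.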"}, "[15]": {"test_system": "Human immunodeficiency virus 1", "assay": "Induction of alteration of preformed structural configuration of N36-C34 complex in HIV1 3B gp41 at 10 to 40 uM after 30 mins by spectroscopy", "method_in_brief": "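Preformed-complex CD control: N36 and C34 incubated together 37°C 30 min, then compound or PBS added for a further 30 min at 37°C; final peptides 10 µM each, compound 40 µM, in PBS pH 7.2. Spectra at room temperature, blank-subtracted; helicity from 222 nm ellipticity versus −33,000 deg cm2 dmol−1.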"}, "[16]": {"test_system": "Human immunodeficiency virus 1", "assay": "Antiviral activity against HIV1 3B infected in human MT2 cells assessed as inhibition of viral p24 antigen production at 5 uM after 1 hr by ELISA"}, "[17]": {"test_system": "MT2", "assay": "Inhibition of HIV1 3B gp41-mediated cell-cell fusion between viral envelope expressing human virus-infected H9 cells to human MT2 cells at 10 uM by fluorescence assay", "type": "cell-based", "details": "Human immunodeficiency virus 1", "method_in_brief": "as §1"}, "[18]": {"test_system": "Human immunodeficiency virus 1", "assay": "Binding affinity to HIV1 3B gp41 assessed as effect on N36K574D-C34D632K complex formation at 40 to 100 uM after 30 mins by N-PAGE"}, "[19]": {"assay": "Inhibition of PIE7 binding to HIV1 3B gp41 after 30 mins by ELISA", "parameters": "species or system Human immunodeficiency virus 1"}, "[20]": {"test_system": "MT2", "assay": "Inhibition of HIV1 3B gp41-mediated cell-cell fusion between viral envelope expressing virus-infected human H9 cells to human MT2 cells at 10 uM treated before addition of human MT2 cells measured after drug washout by fluorescence assay", "type": "cell-based", "details": "Human immunodeficiency virus 1", "method_in_brief": "as §1"}, "[21]": {"test_system": "Human immunodeficiency virus 1", "assay": "Binding affinity to IQ pocket of HIV1 3B gp41 at 1 uM after 30 mins by SPR assay"}}, "note": "Calls of active or inactive are those of the source. The rule behind the calls is not given here. Peptide text beside a SMILES is read from it."}
{"smiles": "N=C(N)NCCC[C@H](NC(=O)[C@H](CS)NC(=O)[C@H](CCCCN)NC(=O)[C@H](CCCNC(=N)N)NC(=O)[C@H](Cc1ccc(O)cc1)NC(=O)[C@H](CS)NC(=O)[C@H](Cc1ccc(O)cc1)NC(=O)CNC(=O)[C@H](CCCCN)NC(=O)[C@H](Cc1ccc(O)cc1)NC(=O)[C@H](CS)NC(=O)[C@H](CCCCN)NC(=O)[C@H](CCCNC(=N)N)NC(=O)[C@H](Cc1ccc(O)cc1)NC(=O)[C@H](CS)NC(=O)[C@H](Cc1c[nH]c2ccccc12)NC(=O)[C@H](CCCNC(=N)N)NC(=O)[C@@H](N)CCCNC(=N)N)C(=O)O", "note": "(H-RRWCYRKCYKGYCYRKCR-OH)", "values": [{"measurement": "inhibition", "setting": "[1]", "value": "Active"}]}
{"smiles": "c1cc(CN2CCCNCCNCCCNCC2)ccc1CN1CCCNCCNCCCNCC1", "values": [{"measurement": "inhibition", "setting": "[2]", "value": "Active"}, {"measurement": "Activity", "setting": "[3]", "value": "inactive"}, {"measurement": "inhibition", "setting": "[4]", "value": "inactive"}]}
{"smiles": "Cc1cn([C@H]2C[C@H](N=[N+]=[N-])[C@@H](CO)O2)c(=O)[nH]c1=O", "values": [{"measurement": "inhibition", "setting": "[5]", "value": "inactive"}]}
{"smiles": "CN1C(=O)[C@@H](c2cc(Cl)c(O)c(Cl)c2)NC(=O)[C@@H]2NC(=O)[C@@H](c3cc(Cl)c(O)c(Cl)c3)NC(=O)[C@H](NC(=O)C(=O)c3cc(Cl)c(O)c(Cl)c3)Cc3c[nH]c4c(cccc34)-c3cc2cc(c3O)Oc2ccc(cc2)C[C@H]1C(=O)N[C@@H](C(=O)O)c1ccc(O)cc1", "values": [{"measurement": "inhibition", "setting": "[6]", "value": "Active"}]}
{"smiles": "COc1ccc(S(=O)(=O)O)cc1/N=N/c1c(S(=O)(=O)O)cc2cc(Nc3nc(Nc4ccccc4)nc(Nc4cc(C)c(/N=N/c5cc(S(=O)(=O)O)cc6cc(S(=O)(=O)O)cc(O)c56)cc4OC)n3)ccc2c1O", "values": [{"measurement": "inhibition", "setting": "[7]", "value": "inactive"}, {"measurement": "inhibition", "setting": "[8]", "value": "inactive"}, {"measurement": "inhibition", "setting": "[9]", "value": 50, "unit": "%"}, {"measurement": "inhibition", "setting": "[10]", "value": "Dose-dependent effect"}, {"measurement": "inhibition", "setting": "[11]", "value": "inactive"}, {"measurement": "inhibition", "setting": "[12]", "value": "Dose-dependent effect"}, {"measurement": "IC50", "setting": "[13]", "value": 3.36, "unit": "µM"}, {"measurement": "Activity", "setting": "[14]", "value": "Active"}, {"measurement": "inhibition", "setting": "[6]", "value": "inactive"}, {"measurement": "Activity", "setting": "[15]", "value": "inactive"}, {"measurement": "inhibition", "setting": "[1]", "value": 18, "unit": "%"}, {"measurement": "Activity", "setting": "[3]", "value": "Active"}, {"measurement": "inhibition", "setting": "[16]", "value": "Active"}, {"measurement": "inhibition", "setting": "[17]", "value": "Active"}, {"measurement": "Activity", "setting": "[18]", "value": "inactive"}, {"measurement": "IC50", "setting": "[19]", "value": 0.68, "unit": "µM"}, {"measurement": "inhibition", "setting": "[20]", "value": 80, "unit": "%"}]}
{"smiles": "CC[C@H](C)[C@H](NC(=O)[C@H](CCC(=O)O)NC(=O)[C@H](CC(N)=O)NC(=O)[C@H](CCC(=O)O)NC(=O)[C@@H](NC(=O)[C@H](CCCCN)NC(=O)[C@H](CCCCN)NC(=O)[C@H](CCC(N)=O)NC(=O)[C@H](CCCCN)NC(=O)[C@H](CO)NC(=O)[C@H](CCC(=O)O)NC(=O)[C@@H](NC(=O)[C@H](CCC(=O)O)NC(=O)[C@H](CCC(=O)O)NC(=O)[C@@H](NC(=O)[C@H](CCCCN)NC(=O)[C@H](CC(=O)O)NC(=O)[C@H](CCC(=O)O)NC(=O)[C@@H](NC(=O)[C@H](CCC(N)=O)NC(=O)[C@H](CCCCN)NC(=O)[C@H](CCSC)NC(=O)[C@@H](N)CCCNC(=N)N)[C@@H](C)CC)[C@@H](C)CC)[C@@H](C)CC)[C@@H](C)CC)C(=O)N[C@@H](C)C(=O)N[C@@H](CCCNC(=N)N)C(=O)N[C@H](C(=O)N[C@@H](CCCCN)C(=O)N[C@@H](CCCCN)C(=O)O)[C@@H](C)CC", "values": [{"measurement": "Activity", "setting": "[21]", "value": "inactive"}]}
